In the library only some 0.86% were active in any assay of this set; here they are far more common.
miR122 inh – blocks miR-122 activity in Huh7 sensor cells; activation (reporter increase), % at 12.5 µM; Huh7 miR-122 Renilla luciferase sensor, 48 h; neutral wells = 0, positive control = 100; 0.3% of 340,000 active;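 active means mean replicate activation score at least 90 and every replicate individually at or above 90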;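 further: higher luciferase means less miR-122 activity so hits act as miR-122 inhibitors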
Rtt109 HAT inh – C. albicans Rtt109 histone acetyltransferase inhibition; Q5AAJ8; purified Rtt109/Vps75, ThioGlo CoA-SH fluorescence, 4 h; inhibition, % at 34.9 µM; 0.16% of 330,000 active; AID 540336;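 active means inhibition of at least 50% in every replicate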
Target sequence (Q5AAJ8 whole entry, looked up): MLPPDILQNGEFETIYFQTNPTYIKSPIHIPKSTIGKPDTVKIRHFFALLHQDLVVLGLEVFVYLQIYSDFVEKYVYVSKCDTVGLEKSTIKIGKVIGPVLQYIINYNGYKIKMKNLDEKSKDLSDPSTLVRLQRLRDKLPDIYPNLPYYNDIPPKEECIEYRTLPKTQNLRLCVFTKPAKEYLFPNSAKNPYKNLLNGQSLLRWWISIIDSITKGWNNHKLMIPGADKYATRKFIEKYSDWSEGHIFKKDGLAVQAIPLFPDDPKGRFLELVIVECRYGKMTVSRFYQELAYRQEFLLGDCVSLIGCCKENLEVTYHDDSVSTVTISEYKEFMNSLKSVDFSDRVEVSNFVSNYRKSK
AF4-AF9 inh – inhibitors of human MLL-AF4/AF9 interaction; inhibition, % at 10 µM; 0.47% of 350,000 active; AID 651704; AlphaScreen, biotin-AF4 peptide binding to FLAG-AF9; P42568;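 active means every replicate reaching a set inhibition limit, whatever the replicate mean, cut at about 25% in these data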;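 further: 0% = plate neutral control median and 100% = total signal loss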
ERAP1 HTS inh – ERAP1 (human) enzyme inhibition; recombinant ERAP1, Leu-AMC fluorescence, 60 min; Q9NZ08; inhibition, % at 10.7 µM; AID 652197; 0.15% of 340,000 active;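 active means mean replicate inhibition of at least 30%, or all replicates individually reaching that 30% level; inactive means mean below 30% and not every replicate reaching it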;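 further: 0% = neutral control wells and 100% = L-leucinethiol positive control wells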
S100A4 MyoIIA – S100A4-myosin IIA interaction inhibition; P26447; S100A4/TAMRA-MyoIIA peptide fluorescence polarization; inhibition, % at 10.7 µM; 0.14% of 360,000 active; AID 652163;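 active means mean inhibition of at least 70% across replicates, with every replicate also reaching that level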
Target sequence (P26447 whole entry, looked up): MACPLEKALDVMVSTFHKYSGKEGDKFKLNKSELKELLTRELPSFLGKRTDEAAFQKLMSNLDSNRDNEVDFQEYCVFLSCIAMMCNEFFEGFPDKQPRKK
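Material: human S100A4 monomer with TAMRA-labelled myosin IIA peptide; buffer or medium: HEPES pH 7.2 with CaCl2, KCl, NaCl, DTT, Triton; compound dosing: one concentration per compound; schedule: 5 min incubation before reading; benchmarks: neutral control DMSO, positive control TFP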
Starred values were filed as active, the others as inactive; nt = no result shown; + = active, no number; [ ] = another dose, or the depositor's remark.

SMILES	miR122 inh	Rtt109 HAT inh	AF4-AF9 inh	ERAP1 HTS inh	S100A4 MyoIIA
COc1ccc(S(=O)(=O)Nc2ccc3c(c2)C(=O)N([C@@H](C)CO)C[C@H](C)[C@H](CN(C)C(=O)Nc2ccccc2)OCCCC[C@@H](C)O3)cc1	120*[16.7 µM]	nt	nt	nt	nt
Cc1noc(C)c1S(=O)(=O)N(C)C[C@@H]1Oc2ccc(NS(=O)(=O)c3cccs3)cc2CC(=O)N([C@H](C)CO)C[C@@H]1C	6[16.7 µM]	nt	6	nt	-1
CC=Cc1ccc2n(c1=O)C[C@@H]1[C@@H](CO)[C@H](C(=O)N3CCC(Cc4ccccc4)CC3)N(C)[C@H]21 (mixture of isomers)	nt	nt	4	0	-28
C[C@H]1CN([C@@H](C)CO)C(=O)c2c(c3ccccc3n2C)-c2ccccc2CO[C@H]1CN(C)S(=O)(=O)c1ccccc1	nt	nt	1	-2	14
C[C@H](CO)N1C[C@H](C)[C@@H](CN(C)Cc2ccc(C(F)(F)F)cc2)Oc2c(NC(=O)c3cnccn3)cccc2C1=O	114*[16.7 µM]	nt	-3	2	-10
N#C/C(=C/c1ccccc1[N+](=O)[O-])c1nc(C2CC2)cs1	nt	20	26*	-2	6
C[C@H](NC(=O)[C@H]1[C@H](CO)[C@H]2Cn3c(cccc3=O)[C@H]2N1C(=O)C1CC1)c1ccccc1	-1[16.7 µM]	nt	0	2	-11
CO[C@@H]1CN(C)C(=O)c2cc(NC(=O)NC(C)C)ccc2OC[C@@H](C)N(Cc2cncnc2)C[C@@H]1C	4[16.7 µM]	nt	nt	nt	nt
OCCN1CCN(CC/C=C2/c3ccccc3Sc3ccc(C(F)(F)F)cc32)CC1	1	6	27*	-1	-13
O=C(C[C@@H]1CC[C@@H]2[C@H](COC[C@H](O)CN2C(=O)c2ccc(F)cc2)O1)Nc1nccs1	-3[16.7 µM]	nt	-2	0	-5
CCC(=O)N(C)C[C@@H]1Oc2ncc(C#Cc3ccncc3)cc2C(=O)N([C@@H](C)CO)C[C@@H]1C	-8[16.7 µM]	nt	-14	36*	0
CCOC(=O)C1CCN(C2=C(NS(=O)(=O)c3ccc(Br)cc3)C(=O)c3ccccc3C2=O)CC1	-1	-3	39*	3	0
CC(C)NC(=O)N[C@H]1CC[C@H](CC(=O)NC2Cc3ccccc3C2)O[C@@H]1CO	-4[16.7 µM]	nt	-2	2	0
Cn1c(CO)c(-c2ccccc2)c2cc([N+](=O)[O-])ccc21	1	2	nt	nt	nt
O=C1COc2ccc(C(=O)c3ccccc3C(=O)NCc3ccccc3)cc2N1	-10	13	nt	nt	nt
Cc1c(Cl)cccc1NC(CC(=O)c1ccccc1)C(=O)O (stereo unspecified)	-9	70*	nt	nt	nt
O=C(Nc1nccs1)[C@H]1[C@H](CO)[C@H]2Cn3c(ccc(-c4ccccc4)c3=O)[C@H]2N1CC1CCCC1	-1[16.7 µM]	nt	-2	2	14
CC1=CC(C)C(C(=O)O)C(C(=O)O)C1 (stereo unspecified)	0	-2	2	1	-1
Cc1ccc(-c2ccc3c(c2)O[C@H](CN(C)C(=O)C2CCCCC2)[C@H](C)CN([C@H](C)CO)S3(=O)=O)cc1	-7[16.7 µM]	nt	nt	nt	nt
O=C(Nc1ccc(Br)c(Cl)c1)c1ccco1	144*	-12	nt	nt	nt
Cc1ccc(S(=O)(=O)NCC[C@@H]2CC[C@@H](NC(=O)C3CCOCC3)[C@H](CO)O2)cc1	nt	nt	0	0	99*
CC(=O)[C@@]1(O)Cc2c(O)c3c(c(O)c2[C@H](O[C@H]2C[C@H](N)[C@H](O)[C@H](C)O2)C1)C(=O)c1ccccc1C3=O	-22	nt	25*	nt	+
N#CC1=C(S)N(c2ccccc2)C(c2ccc(-c3cccc(Cl)c3)o2)NC1=O (stereo unspecified)	3	99*	-3	1	4
C[C@@H]1CCCCO[C@@H](CN(C)S(=O)(=O)c2ccccc2)[C@H](C)CN([C@H](C)CO)C(=O)c2cc(NC(=O)CCCN(C)C)ccc2O1	5[16.7 µM]	nt	4	0	5
CCOC(=O)C1CCN(c2nc(N)c3c(N)nc(SCC(=O)O)cc3c2C#N)CC1	-2	68*	1	31*	-8
SMILES	miR122 inh	Rtt109 HAT inh	AF4-AF9 inh	ERAP1 HTS inh	S100A4 MyoIIA
O=C(N/N=C/c1cccs1)C(O)c1ccccc1 (stereo unspecified)	197*	-1	-4	0	1
C/C(=N/NS(=O)(=O)c1ccc(F)cc1)c1ccc(NC(=O)c2ccc(C)o2)cc1	132*	5	nt	nt	nt
CCOC(=O)/C=C/C(=O)Nc1cccc([N+](=O)[O-])c1	nt	108*	nt	nt	nt
Cc1[nH]ccc(=O)c1OCc1ccccc1	-5	-13	nt	nt	nt
C[C@H]1CN([C@@H](C)CO)C(=O)c2cc(NC(=O)c3ccncc3)ccc2O[C@@H]1CN(C)CC1CCCCC1	0[16.7 µM]	nt	0	nt	nt
CC=Cc1ccc2n(c1=O)C[C@@H]1[C@@H](CO)[C@H](C(=O)NCC(F)(F)F)N(CC3CC3)[C@H]21 (mixture of isomers)	6[16.7 µM]	nt	-1	-1	-2
CCCCn1c(N)c(N(Cc2ccccc2OC)C(=O)c2cc(CC)c(C)s2)c(=O)[nH]c1=O	7	18	1	-1	3
CSc1ccc(/C=C(/NC(=O)c2ccccc2)C(=O)NCCCn2ccnc2)cc1	113*	-10	4	-1	-1
COc1ccc(/C=C/C(=O)Nc2ccccc2C(=O)O)cc1	-2	-6	0	-1	-2
CC(=O)N(C)C[C@@H]1[C@@H](c2ccc(-c3cccnc3)cc2)[C@H](CO)N1C(=O)C1CC1	258*[16.7 µM]	nt	-7	2	27
Cn1c(C(=O)N2CCc3ccccc3C2)cc2c(=O)n3ccccc3nc21	-3	nt	nt	nt	nt
CCn1c(SCC(=O)Nc2ccc3c(c2)c2ccccc2n3CC)nnc1-c1ccco1	5	66*	nt	nt	nt
COc1ccc(NC(=O)c2ccccc2NC(=O)CN2CCCCCC2)cc1	2	-1	28*	0	1
CCOC(=O)Cn1c(COc2ccccc2OC)[n+](C)c2ccccc21	-4	nt	-1	-3	1
COc1ccc2c3c(n(C)c2c1)[C@@H](CO)N(C(=O)C1CC1)CC31CN(Cc2cccc(F)c2)C1	nt	nt	nt	nt	12
Cc1[nH]c2ccccc2c1C1=CC(=O)C=CC1=O	nt	8	16	78*	3
CC(C)(C)[S@](=O)N1Cc2cc(C(=O)NCCN3CCCCC3)nc(-c3cccc(-c4cccc(C#N)c4)c3)c2[C@@H]1CCO	nt	nt	3	2	-25
CCCC[n+]1c(C)sc2cc(OC)ccc21	nt	185*	-15	35*	-22
C[C@@H]1CN([C@H](C)CO)C(=O)c2cc(NS(=O)(=O)c3ccc(F)cc3)ccc2O[C@@H](C)CCCCO[C@@H]1CN(C)C(=O)NC1CCCCC1	9[16.7 µM]	nt	-4	-3	120*
CCN(Cc1ccccc1)C(=O)c1[nH]c2ccc(OC)cc2c1C	125*	14	3	3	3
